Tests used:
[1] = Distribution coefficient n-octanol/phosphate buffer pH 7.4; assay type: physicochemical; details: 1-octanol / 0.025 M phosphate buffer pH 7.4
In short: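 HPLC-purified radiotracer (~37 MBq/mL in saline) was added to equal volumes of n-octanol and 0.025 M sodium phosphate buffer pH 7.4 (n=8). Tubes were vortexed for 1 min at room temperature and centrifuged at 3000 rpm for 10 min. Phase aliquots were weighed and gamma-counted. D was calculated as cpm/mL octanol over cpm/mL buffer, with volumes derived from mass and phase density.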

[2] = Biodistribution in control NMRI mice; assay type: in vivo; details: for % ID / % ID/g: control mice i.v.
In short: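 Male NMRI mice (32–43 g) under pentobarbital (60 mg/kg i.p.) or isoflurane (2% in oxygen) received about 9.25 MBq of radiotracer in saline via a lateral tail vein. They were decapitated at 2, 10 or 60 min p.i. (n=4 per time point). Organs and blood were dissected, weighed and gamma-counted. %ID was organ cpm over total recovered cpm. Blood mass was taken as 7% of body mass.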

[3] = system: TRPV1 receptor; experiment: Biodistribution in NMRI mice pretreated with BCTC or SB366791; assay type: in vivo; details: 60 min p.i.
In short: (§1)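 Male NMRI mice (32–43 g), either pretreated s.c. 1 h before tracer or TRPV1−/−. Tracer was diluted in saline (<10% ethanol) and ~9.25 MBq given via lateral tail vein under pentobarbital (60 mg/kg i.p.) or isoflurane (2% in O2). Mice were decapitated at 2, 10 or 60 min (n=4 per time point). Tissues and blood were weighed and gamma-counted, and trigeminal nerve-to-blood activity ratios calculated. Values are mean ± SEM.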

[4] = system: TRPV1 receptor; experiment: Biodistribution in TRPV1^-/- mice; assay type: in vivo; details: 60 min p.i.
In short: as §1

[5] = Plasma radiometabolites in mice; assay type: in vivo; details: mouse plasma
[6] = Brain radiometabolites in mice; assay type: in vivo; details: mouse brain
[7] = target: T1, hTRPV1 (Homo sapiens, UniProt Q8NER1); experiment: [^3H]RTX competition binding on CHO cells transfected with hTRPV1; details: read-out: binding affinity (Kd), [^3H]RTX as radioligand
T1 sequence (Q8NER1 whole entry): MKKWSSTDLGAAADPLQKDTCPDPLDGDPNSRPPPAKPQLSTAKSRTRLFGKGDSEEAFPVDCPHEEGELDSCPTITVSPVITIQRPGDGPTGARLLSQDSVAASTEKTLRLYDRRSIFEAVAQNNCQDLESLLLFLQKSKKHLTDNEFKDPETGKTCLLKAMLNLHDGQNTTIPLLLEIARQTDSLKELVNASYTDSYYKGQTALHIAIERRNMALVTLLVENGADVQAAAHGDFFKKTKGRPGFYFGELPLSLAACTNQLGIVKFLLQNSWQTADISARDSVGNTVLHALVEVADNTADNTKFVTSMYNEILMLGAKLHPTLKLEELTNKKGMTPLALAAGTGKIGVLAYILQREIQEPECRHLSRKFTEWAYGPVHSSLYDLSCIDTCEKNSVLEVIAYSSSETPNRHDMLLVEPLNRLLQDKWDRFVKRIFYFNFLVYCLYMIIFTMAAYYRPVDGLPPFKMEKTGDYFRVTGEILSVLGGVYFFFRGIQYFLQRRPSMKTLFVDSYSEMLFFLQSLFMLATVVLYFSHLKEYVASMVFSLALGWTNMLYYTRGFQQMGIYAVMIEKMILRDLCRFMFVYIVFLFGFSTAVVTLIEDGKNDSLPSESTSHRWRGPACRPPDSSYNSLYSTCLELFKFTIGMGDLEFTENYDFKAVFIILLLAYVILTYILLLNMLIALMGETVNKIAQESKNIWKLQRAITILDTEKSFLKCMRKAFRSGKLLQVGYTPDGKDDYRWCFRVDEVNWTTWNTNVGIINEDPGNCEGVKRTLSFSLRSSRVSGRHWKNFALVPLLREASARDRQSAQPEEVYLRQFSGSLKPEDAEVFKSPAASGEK
In short: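 Stable Tet-Off CHO cells expressing human TRPV1 were induced 48 h in tetracycline-free medium, harvested and pelleted. Assay mix: DPBS with Ca2+/Mg2+, BSA 0.25 mg/mL, [3H]RTX 100 pM and varying competitor concentrations; 100 nM unlabelled RTX defined nonspecific binding. Incubation 60 min at 37 °C, ice-cooled, glycoprotein added, membranes pelleted by centrifugation. Pellets and supernatant were scintillation-counted and Ki fitted with the Hill equation.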

[8] = target: T2, rTRPV1 (Rattus norvegicus, UniProt O35433); experiment: [^3H]RTX competition binding on CHO cells transfected with rTRPV1; details: read-out: binding affinity (Kd), [^3H]RTX as radioligand
T2 sequence (O35433 whole entry): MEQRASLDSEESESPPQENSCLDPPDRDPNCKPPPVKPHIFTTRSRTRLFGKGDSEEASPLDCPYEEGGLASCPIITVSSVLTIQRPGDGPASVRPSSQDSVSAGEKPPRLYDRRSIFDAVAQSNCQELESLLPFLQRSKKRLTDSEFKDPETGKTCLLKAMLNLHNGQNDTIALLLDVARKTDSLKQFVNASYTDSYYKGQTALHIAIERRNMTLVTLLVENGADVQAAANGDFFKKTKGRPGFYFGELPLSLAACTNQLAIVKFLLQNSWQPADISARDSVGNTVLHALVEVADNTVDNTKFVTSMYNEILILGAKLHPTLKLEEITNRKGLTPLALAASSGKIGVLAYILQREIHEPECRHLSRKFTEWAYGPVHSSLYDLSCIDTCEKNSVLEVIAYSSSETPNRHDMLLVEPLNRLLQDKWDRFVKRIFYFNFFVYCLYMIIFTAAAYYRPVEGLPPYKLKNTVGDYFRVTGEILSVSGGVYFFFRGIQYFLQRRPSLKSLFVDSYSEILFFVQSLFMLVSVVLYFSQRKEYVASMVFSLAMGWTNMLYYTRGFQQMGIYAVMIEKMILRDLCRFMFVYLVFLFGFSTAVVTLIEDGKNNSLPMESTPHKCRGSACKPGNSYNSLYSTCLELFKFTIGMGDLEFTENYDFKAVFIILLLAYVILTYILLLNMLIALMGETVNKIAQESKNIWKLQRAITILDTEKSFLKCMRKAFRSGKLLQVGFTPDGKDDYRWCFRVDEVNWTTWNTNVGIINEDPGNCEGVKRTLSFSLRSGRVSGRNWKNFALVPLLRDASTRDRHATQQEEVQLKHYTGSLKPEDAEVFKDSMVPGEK
In short: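 A stable Tet-Off CHO line with rat TRPV1 was induced for 48 h in tetracycline-free medium, harvested and pelleted, and pellets were stored at −20 °C. Binding used [3H]RTX (100 pM) plus graded competitor in DPBS with Ca2+/Mg2+ and BSA (0.25 mg/mL), at 37 °C for 60 min. Nonspecific binding was set with 100 nM unlabelled RTX. Membranes were pelleted after glycoprotein addition and scintillation-counted. Parameters came from Hill equation fits.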

[9] = target: T1, hTRPV1; experiment: ^45Ca^2+ uptake in CHO-hTRPV1 cells; assay type: cell-based
In short: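 Tet-Off CHO-hTRPV1 cells at 50–70% confluency were induced 48 h without tetracycline. Assay medium was DMEM with BSA 0.25 mg/mL, 45Ca2+ 37 kBq/mL and increasing ligand concentrations. Antagonism wells also held capsaicin 75 nM; full-agonist reference was capsaicin 300 nM. After 5 min at 37 °C, cells were washed, lysed in RIPA buffer and scintillation-counted. Each point is the mean of four wells, fitted with the Hill equation.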

[10] = target: T2, rTRPV1; experiment: ^45Ca^2+ uptake in CHO-rTRPV1 cells; assay type: cell-based
In short: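 CHO-rTRPV1 cells (Tet-Off) were induced for about 48 h without tetracycline. They were then exposed for 5 min at 37 °C to DMEM containing BSA (0.25 mg/mL), 45Ca2+ (37 kBq/mL) and increasing test compound. Agonism was referenced to 300 nM capsaicin, and antagonism was tested against 75 nM capsaicin. Cells were washed, lysed in RIPA buffer and scintillation-counted. Each point was the mean of four wells, fitted to the Hill equation.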

[11] = target: T1, hTRPV1; details: read-out: IC50 reported for hTRPV1; cited from earlier work
[12] = control mice, pentobarbital, i.v.
[13] = read-out: antagonist activity (Ki), capsaicin 75 nM

## [11CH3]Oc1cccc(NC(=O)/C=C/c2ccc(Cl)cc2)c1 [[^11C]SB366791]
[1]
  log D: 3.5±0.1
[2]; Bladder+urine, 2 min p.i.
  % ID: 0.2±0.1 % ID
[2]; Bladder+urine, 10 min p.i.
  % ID: 8.0±2.5 % ID
[2]; Bladder+urine, 60 min p.i.
  % ID: 25.9±12.0 % ID
[2]; Blood, 2 min p.i.
  % ID: 9.9±1.0 % ID
  % ID/g: 3.6±0.4 % ID/g
[2]; Blood, 10 min p.i.
  % ID: 6.9±0.5 % ID
  % ID/g: 2.6±0.2 % ID/g
[2]; Blood, 60 min p.i.
  % ID: 2.3±0.2 % ID
  % ID/g: 0.8±0.1 % ID/g
[2]; Bone, 2 min p.i.
  % ID/g: 1.5±0.2 % ID/g
[2]; Bone, 10 min p.i.
  % ID/g: 1.2±0.4 % ID/g
[2]; Bone, 60 min p.i.
  % ID/g: 0.9±0.2 % ID/g
[2]; Carcass, 2 min p.i.
  % ID: 44.5±3.6 % ID
[2]; Carcass, 10 min p.i.
  % ID: 48.6±2.2 % ID
[2]; Carcass, 60 min p.i.
  % ID: 19.3±3.3 % ID
[2]; Cerebellum, 2 min p.i.
  % ID: 0.4±0.1 % ID
  % ID/g: 3.9±0.4 % ID/g
[2]; Cerebellum, 10 min p.i.
  % ID: 0.1±0.0 % ID
  % ID/g: 1.1±0.1 % ID/g
[2]; Cerebellum, 60 min p.i.
  % ID: 0.0±0.0 % ID
  % ID/g: 0.3±0.1 % ID/g
[2]; Cerebrum, 2 min p.i.
  % ID: 1.2±0.2 % ID
  % ID/g: 3.7±0.5 % ID/g
[2]; Cerebrum, 10 min p.i.
  % ID: 0.4±0.0 % ID
  % ID/g: 1.2±0.1 % ID/g
[2]; Cerebrum, 60 min p.i.
  % ID: 0.1±0.0 % ID
  % ID/g: 0.3±0.0 % ID/g
[2]; Heart, 2 min p.i.
  % ID: 0.9±0.1 % ID
  % ID/g: 5.0±1.0 % ID/g
[2]; Heart, 10 min p.i.
  % ID: 0.3±0.1 % ID
  % ID/g: 1.8±0.2 % ID/g
[2]; Heart, 60 min p.i.
  % ID: 0.1±0.0 % ID
  % ID/g: 0.6±0.0 % ID/g
[2]; Intestines, 2 min p.i.
  % ID: 8.9±0.6 % ID
[2]; Intestines, 10 min p.i.
  % ID: 13.0±1.5 % ID
[2]; Intestines, 60 min p.i.
  % ID: 33.8±6.2 % ID
[2]; Kidneys, 2 min p.i.
  % ID: 4.5±0.2 % ID
  % ID/g: 7.1±0.8 % ID/g
[2]; Kidneys, 10 min p.i.
  % ID: 5.0±1.0 % ID
  % ID/g: 7.9±1.2 % ID/g
[2]; Kidneys, 60 min p.i.
  % ID: 1.9±0.4 % ID
  % ID/g: 2.8±0.5 % ID/g
[2]; Liver, 2 min p.i.
  % ID: 28.6±2.5 % ID
  % ID/g: 14.2±2.5 % ID/g
[2]; Liver, 10 min p.i.
  % ID: 16.1±1.6 % ID
  % ID/g: 8.7±1.0 % ID/g
[2]; Liver, 60 min p.i.
  % ID: 8.9±3.2 % ID
  % ID/g: 4.6±2.1 % ID/g
[2]; Lungs, 2 min p.i.
  % ID: 1.5±0.4 % ID
  % ID/g: 4.5±0.3 % ID/g
[2]; Lungs, 10 min p.i.
  % ID: 0.9±0.2 % ID
  % ID/g: 2.7±0.1 % ID/g
[2]; Lungs, 60 min p.i.
  % ID: 0.5±0.2 % ID
  % ID/g: 1.6±1.0 % ID/g
[2]; Muscle, 2 min p.i.
  % ID/g: 1.2±0.3 % ID/g
[2]; Muscle, 10 min p.i.
  % ID/g: 1.3±0.2 % ID/g
[2]; Muscle, 60 min p.i.
  % ID/g: 0.4±0.1 % ID/g
[2]; Pancreas, 2 min p.i.
  % ID: 1.1±0.1 % ID
  % ID/g: 5.4±0.9 % ID/g
[2]; Pancreas, 10 min p.i.
  % ID: 0.6±0.1 % ID
  % ID/g: 2.7±0.2 % ID/g
[2]; Pancreas, 60 min p.i.
  % ID: 0.5±0.2 % ID
  % ID/g: 2.0±0.5 % ID/g
[2]; Skin, 2 min p.i.
  % ID/g: 1.3±0.1 % ID/g
[2]; Skin, 10 min p.i.
  % ID/g: 2.4±0.3 % ID/g
[2]; Skin, 60 min p.i.
  % ID/g: 1.1±0.3 % ID/g
[2]; Spleen, 2 min p.i.
  % ID: 0.6±0.2 % ID
  % ID/g: 4.0±0.8 % ID/g
[2]; Spleen, 10 min p.i.
  % ID: 0.2±0.0 % ID
  % ID/g: 2.0±0.2 % ID/g
[2]; Spleen, 60 min p.i.
  % ID: 0.2±0.0 % ID
  % ID/g: 1.4±0.3 % ID/g
[2]; Stomach, 2 min p.i.
  % ID: 1.4±0.2 % ID
[2]; Stomach, 10 min p.i.
  % ID: 2.0±0.7 % ID
[2]; Stomach, 60 min p.i.
  % ID: 1.8±0.7 % ID
[2]; Trigeminal nerve, 2 min p.i.
  % ID: 0.02±0.00 % ID
  % ID/g: 4.2±0.4 % ID/g
[2]; Trigeminal nerve, 10 min p.i.
  % ID: 0.01±0.00 % ID
  % ID/g: 3.4±0.2 % ID/g
[2]; Trigeminal nerve, 60 min p.i.
  % ID: 0.01±0.00 % ID
  % ID/g: 2.9±0.7 % ID/g
[2]; control mice, 2 min after injection
  total brain uptake: 1.6 % ID
[2]; control mice, 60 min p.i.
  total brain uptake: 0.1 % ID
[2]; control mice, isoflurane 2% in oxygen compared with pentobarbital 60 mg/kg i.p.
  SUV in trigeminal nerve, isoflurane versus pentobarbital anaesthesia: remarkable lower
[2]; [12]
  blood 2 min/60 min ratio: 4.3
  trigeminal nerve 2 min/60 min ratio: 1.5
[3]; mice pretreated with BCTC 10 mg/kg s.c. 1 h before tracer
  trigeminal nerve-to-blood activity ratio: 1.0
[3]; mice pretreated with SB366791 10 mg/kg s.c. 1 h before tracer
  trigeminal nerve-to-blood activity ratio: 1.3
[4]
  trigeminal nerve-to-blood activity ratio: 0.8
[5]; 2 min after i.v. injection
  intact tracer in plasma, of recovered radioactivity: 52.0±3.0%
[5]; 2 min p.i.
  radiometabolites in plasma: 48.0%±3.0
[5]; 10 min p.i.
  radiometabolites in plasma: 82.4%±1.9
[6]; 2 min after injection
  intact tracer in brain, of total recovered radioactivity: 85.6%±3.7
[6]; 10 min after injection
  intact tracer in brain, of total recovered radioactivity: 67.2%±0.7

## COc1cccc(NC(=O)/C=C/c2ccc(Cl)cc2)c1 [SB366791, N-(3-methoxyphenyl)-4-chlorocinnamide]
[7]
  Kd: 0.28 ± 0.056 µM
[8]
  Kd: 0.78 ± 0.14 µM
[9]; agonism assay
  agonist effects: No agonist effects were observed
[9]; [13]
  Ki: 0.197 ± 0.017 µM
[10]; agonism assay
  agonist effects: No agonist effects were observed
[10]; [13]
  Ki: 0.334 ± 0.017 µM
[11]
  IC50: 0.0057 µM
